The record followed here is the EternaBench riboswitch data.

The subject of this data set is MS2 coat protein. The data set can be described thus: apparent Kd, MS2 coat protein; higher = weaker binding; RNA-MaP array; FMN 200 µM where present. The method, boiled down: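 Green signal from SNAP-549-labelled MS2 coat protein was normalised to red-channel RNA signal and to the median Fmax of control clusters. The protein was titrated from 0.7 or 1.5 nM, doubling to 3 µM, without and then with constant ligand, over designs transcribed by stalled E. coli RNA polymerase on Illumina sequencing-chip clusters, in 100 mM Tris-HCl pH 7.5, 80 mM KCl, 4 mM MgCl2, BSA, DTT, yeast tRNA and Tween-20. The apparent Kd is the median of filtered per-cluster binding-curve fits.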

The mark [1] stands for this setting: designed as: ON switch for flavin mononucleotide, no ligand.
Setting [2] is: ligand present: flavin mononucleotide, designed as: ON switch for flavin mononucleotide.
[3] abbreviates: designed as: OFF switch for flavin mononucleotide, no ligand.
[4] abbreviates: ligand present: flavin mononucleotide, designed as: OFF switch for flavin mononucleotide.

For orientation: apparent Kd means the concentration giving half-maximal binding under the conditions of the assay. For “AUUUUAUAAUAGAAGGAGGACUUCAUGAGGAUCACCCAUGUGUUAGUACUUAGGAUAUGUAAUAACAUGAGGAUCACCCAUGUC”, the “apparent Kd” value under setting [1] stood at 38.3 nM and the “apparent Kd” value under setting [2] was found to be 43.3 nM.

“GCACGAGACUAAGGAUAUGGAGUGUCAACAUAAAACAUGAGGAUCACCCAUGUAAAGAGUACGAUUCAGAAGGUAGAGACGUGC”: the “apparent Kd” value came out at 41 nM under setting [1] and 23.6 nM under setting [2].

Consider “AAUAACAGAGGAUAUACUAUUUUAUGUGUUUGUUAUUUUAAACAUGAGGAUCACCCAUGUAGAAGGCUGAGUAA”, for which the “apparent Kd” value amounted to 26.7 nM under setting [3] and 26.9 nM under setting [4].

As for “AAGACCAGAGGAUAUCAGACGCGGCACAUGAGGAUCACCCAUGUAUUCCCGUCUGCCGACUGAGAAGGUUGGAAAG”, the “apparent Kd” value worked out at 12.5 nM under setting [3] and 17 nM under setting [4].

For the sequence “GGUACUCAAAGAGUACCAAUACGAACAUGAGGAUCACCCAUGUAGGAUAUGCUCAAAACGGAGUAGCAGAAGGACAUGUGCCUA”, the “apparent Kd” value under setting [3] was 12.7 nM and the “apparent Kd” value under setting [4] worked out at 32.2 nM.

In the case of “GAUCAACAUGAGGAUCACCCAUGUGAGGAUAUGGACUUGCCCACUUAACCAUUAGAGUCUAGAAGGCGCAUCUA”, the “apparent Kd” value by setting is: under setting [3], 27 nM; under setting [4], 29.9 nM.

“GUGCUCGUGUAAGGAUAUGCAGCCGUUUCGGCUGCAGAAGGUACUAUAAUACAUGAGGAUCACCCAUGUCUCUAUAGUUUGGUG”: the “apparent Kd” value by setting is: under setting [1], 27.4 nM; under setting [2], 33.1 nM.

On to “CUUUUGUGAGGAUAUUCGUAGUAGGGUCAUGGCAUUAUUAUGAAGAAGGCACAUGAGGAUCACCCAUGUACCUU”, for which the “apparent Kd” value was found to be 17.3 nM under setting [3] and 34.6 nM under setting [4].

Regarding “GCCACGUCAGGAUAUCUGAUGUCUAACUUCGGUUAGACAUCAGAGAAGGGACAUGAGGAUCACCCAUGUGGCAA”, the “apparent Kd” value was 264 nM under setting [3] and 177 nM under setting [4].

On to “UGUGCCUCGAGAGGAUAUAACAUGAGGAUCACCCAUGUAACAGAGGUGGAAACACCUCUGAAAUGUUAGAAGGCUCGAGGCACA”, for which the “apparent Kd” value by setting is: under setting [3], 46.6 nM; under setting [4], 57 nM.

As to “AGUUCCUCCGCAGGAUAUGUGCUCUUUACCACAUGAGGAUCACCCAUGUCAGCCUACACGGCGAGACAGAAGGGUGGUGGUGCC”, the “apparent Kd” value is, setting by setting: under setting [1], 96 nM; under setting [2], 157 nM.

“GUUAAGAACUAAGGAUAUUGAAUACAUAUGUUUAACAUGAGGAUCACCCAUGUGGGUUGCGGUGUCGAGAAGGUAGAAUAAUAG”: the “apparent Kd” value worked out at 201 nM under setting [1] and 195 nM under setting [2].

With “CGCAAGUAUACAUGAGGAUCACCCAUGUCAGAAAGGGUAAUCAGAAGGUACUAUUAGAGAAAGAGUAAGGAUAUGAAAUUUGCG”, the “apparent Kd” value is, setting by setting: under setting [1], 747 nM; under setting [2], 125 nM.

On to “GCAGCACUCAUUAACAUGAGGAUCACCCAUGUCAAAAGACAUGAGGAUAUGCAUCUGAAGAAGAUGCAGAAGGCAUUGUGCUGC”, for which the “apparent Kd” value by setting is: under setting [1], 555 nM; under setting [2], 25.6 nM.

As for “UUACGUCCCGUUUACAUGAGGAUCACCCAUGUCGAAAGACAUGAGGAUAUGCUACCUAAUUGGUAGCAGAAGGCAUGGACGUCG”, the “apparent Kd” value was found to be 306 nM under setting [1] and 312 nM under setting [2].

Take “GUUUAUUUACAGAAGGUGUUUUACAUGAGGAUCACCCAUGUUUAAAGGUAUAAAGAAUUUAUUUACAAGGAUAUGUACAAUUUU”: the “apparent Kd” value by setting is: under setting [1], 34.1 nM; under setting [2], 22.1 nM.

Consider “GCCAUCGCAUGAGGAUAUGCUCCGGUUUCCGGAGCAGAAGGCAUGUCACAAGACAUGAGGAUCACCCAUGUAGUUAAGAUGGCA”, for which the “apparent Kd” value by setting is: under setting [1], 185 nM; under setting [2], 8.88 nM.

In the case of “UAACUGCAGAAGAUAAUAAUGAAUACAUGAGGAUCACCCAUGUAGGAUAUCGUCAGGAAUACUGACGAGAAGGACAUACUGCAG”, the “apparent Kd” value by setting is: under setting [3], 14.1 nM; under setting [4], 16.9 nM.

For “CCAUCAGCGAACGAUACGAUUGGACAUGAGGAUCACCCAUGUAGAAGGACAGGAGAAUAACGGCUGUAGGAUAUACAUUUAGUG”, the “apparent Kd” value by setting is: under setting [3], 58.4 nM; under setting [4], 40.6 nM.

With “GGCCCGUCUGUUAGGAUAUUGUCGAACUUUAGCGGCGAGAAGGAACAUGAGGAUCACCCAUGUCCCAACUGGGA”, the “apparent Kd” value is, setting by setting: under setting [3], 25.5 nM; under setting [4], 196 nM.

Turning to “UGGUACUAGGGAGGAUAUGGGAAGAUACAUGAGGAUCACCCAUGUUUAAGAAUGCCGAGAGGCAACUAGAAGGCCCUAGUCCCU”, the “apparent Kd” value runs as follows: under setting [1], 317 nM; under setting [2], 19.1 nM.

Turning to “GACAUACAUGAGGAUCACCCAUGUUCAGAAGGGCAAGGAUAUGUGUGGAAACCAUACUAUACAGAAGGUGUCUGUC”, the “apparent Kd” value under setting [1] came to 34.7 nM and the “apparent Kd” value under setting [2] was 20.3 nM.

On to “GCCUUAUCGGUCAGGAUAUACACCUGUUAGUUGUUGUAGAAGGGACAUGAGGAUCACCCAUGUACAUUACAUUG”, for which the “apparent Kd” value reads like this: under setting [3], 23.1 nM; under setting [4], 40.1 nM.

With “AAUUGACACGUAGGAUAUCGAUCUAAAUUAACUCGAGAAGGACGUACAUGAGGAUCACCCAUGUUUAAUGGAGUAGAUAUGUUG”, the “apparent Kd” value under setting [3] came to 121 nM and the “apparent Kd” value under setting [4] amounted to 398 nM.

As for “AGAAAGGCAGGAUAUACAUGAGGAUCACCCAUGUUAAGAGUGACGGAAACGUCACGAAGUAGAAGGGCCAAGAA”, the “apparent Kd” value by setting is: under setting [3], 21.1 nM; under setting [4], 18.7 nM.

Take “UUUGUUUUGGUAGGAUAUACUUUUAAUUUCUCUUUCCUUACAUGAGGAUCACCCAUGUUUACAUUGUAGAAGGACCACUUUGUU”: the “apparent Kd” value runs as follows: under setting [3], 21.8 nM; under setting [4], 19.2 nM.

For the sequence “UUCAGCUCGUCAGGAUAUACGUCACUGCGUCAGCAGUGUGGUAAGAUCACAUGAGGAUCACCCAUGUAGAAGGGACGAGCUGAU”, the “apparent Kd” value amounted to 13.7 nM under setting [3] and 235 nM under setting [4].

In the case of “AUAUUCAGAGGAUAUGCGCAUAGAUAAGACUUUUUUUCUUAACAUGAGGAUCACCCAUGUAGAAGGCUGUAAUA”, the “apparent Kd” value by setting is: under setting [3], 20.1 nM; under setting [4], 17.5 nM.

Take “GAUGAUCGGUGAGGAUAUUUUAUAACGUUUUUGAAAGAAGGCACUGACAUGAGGAUCACCCAUGUGAGUCCUCAUCUUGAAAUA”: the “apparent Kd” value reads like this: under setting [3], 18 nM; under setting [4], 35.6 nM.

As to “GGUGGACAUGAGGAUCACCCAUGUGAGGAUAUCGGCUGGUACGUGGUGGCUGGCAUCUCGAGAAGGCACAUAGU”, the “apparent Kd” value is, setting by setting: under setting [3], 80.1 nM; under setting [4], 202 nM.

In the case of “GUACGUGGACAGAAGGUGACAUGAGGAUCACCCAUGUUAGUUGAGGUAUCAGCGAUCUGCGUGAUUGAGGAUAUGUCUGCGGGC”, the “apparent Kd” value under setting [3] was found to be 11.9 nM and the “apparent Kd” value under setting [4] was determined as 11.7 nM.

On to “AGCGUACAAGCUGACAUGAGGAUCACCCAUGUGGUCUCAUGCGAGGAUAUCGGGAAGGAGGAUUCCGAGAAGGUGCGGUGAGCC”, for which the “apparent Kd” value reads like this: under setting [1], 275 nM; under setting [2], 44.9 nM.

For the sequence “CAGAUAGGUGUGAGGAUAUAUCGUUAGCAAUGGCUAUAGAAGGCACAUGAGGAUCACCCAUGUGAGAUUGGCGU”, the “apparent Kd” value reads like this: under setting [3], 21.3 nM; under setting [4], 20.5 nM.

In the case of “AAUUGGCUCGCGCAGGAUAUGGAUCAUUCCACAUGAGGAUCACCCAUGUUAAGGAGCCUUUGCAUCCAGAAGGGUGCUGGUCUUU”, the “apparent Kd” value came out at 41.2 nM under setting [1] and 14.6 nM under setting [2].

Regarding “CAGACGUGAGGAUAUCUGAUGUCUAACUUCGGUUAGACAUCAGAGAAGGCACAUGAGGAUCACCCAUGUCUGAA”, the “apparent Kd” value reads like this: under setting [3], 76.8 nM; under setting [4], 309 nM.

For the sequence “GGAUGGUAGGGAGGAUAUGACAUGAGGAUCACCCAUGUGAAACGUCCUAGGUCAGAAGGCCCAUAAGUCAAAACCCAAAAUGUG”, the “apparent Kd” value is, setting by setting: under setting [3], 16.7 nM; under setting [4], 153 nM.

As to “UUACAGUGCGGGUAGGAUAUGUAGGGUGGUACAUGAGGAUCACCCAUGUAUCCACCCUUCUACCGGCAGAAGGGCCUGUCACUGC”, the “apparent Kd” value under setting [1] came to 17 nM and the “apparent Kd” value under setting [2] came to 13.5 nM.

On to “UAUUUAUAAUAUUUUAACAUGAGGAUCACCCAUGUCGCUAGACAGGAUAUAUUUUAUUUUUUUAAGUAGAAGGGUCAUAUAUUU”, for which the “apparent Kd” value was determined as 84 nM under setting [1] and 103 nM under setting [2].

Regarding “AGCACGAAAGUGCAACGAUGUACGAGAAGGACAUGAGGAUCACCCAUGUCGCUGUAACAGCAAAUGUAGGAUAUCGUACAUCGA”, the “apparent Kd” value was found to be 5.14 nM under setting [3] and 5.7 nM under setting [4].

Take “UUACUCAUGUAAGGAUAUGCAGCUGAAACGGCUGCAGAAGGUACUAUAAUACAUGAGGAUCACCCAUGUAAAAUAAAUAAAGUU”: the “apparent Kd” value runs as follows: under setting [1], 24.1 nM; under setting [2], 14.6 nM.

Take “GCUCGAUGCGCUGAGAACAUGAGGAUCACCCAUGUAAAUGGUCAGGAUAUUUACGUGCUUUAUGUAGAGAAGGGACCAUCGAGC”: the “apparent Kd” value was 110 nM under setting [1] and 27.3 nM under setting [2].

As to “GGAUCUUGGGUCAGGAUAUGCUGAUAUUUUUGUCAGCAGAAGGGACAUGAGGAUCACCCAUGUGCUUGGUUUUG”, the “apparent Kd” value by setting is: under setting [3], 11.2 nM; under setting [4], 21.8 nM.

As to “CGUCGAAAUGUAGGAUAUCUGCACGAUUAGUGCAGAGAAGGACAUGAGGAUCACCCAUGUAGAUCACGACGAAUUAAUUUAAUU”, the “apparent Kd” value was determined as 60.7 nM under setting [3] and 480 nM under setting [4].

“AAUAUAAGAGCUGGUAAAUAAAUCACAUGAGGAUCACCCAUGUAGGAUAUCAGCACGAUAAGUGCUGAGAAGGACAUCCAGCUC”: the “apparent Kd” value under setting [3] was 13.4 nM and the “apparent Kd” value under setting [4] was 14.6 nM.

In the case of “CUUCAUUGUUGAGGAUAUAAUUAUAGGAUGUAGUUAGAAGGCGAACAUGAGGAUCACCCAUGUCAGGCAUGGAGACCCUUGACC”, the “apparent Kd” value under setting [3] amounted to 519 nM and the “apparent Kd” value under setting [4] was determined as 624 nM.

On to “GGUCCAUCAUGAGGAUAUGGCACCUUAUUGGUGCCAGAAGGCAUGUCUAUUGACAUGAGGAUCACCCAUGUAUUAAUUUGGACC”, for which the “apparent Kd” value amounted to 1040 nM under setting [1] and 80.7 nM under setting [2].

“GUCUUCCUAGGAUAUACAUGAGGAUCACCCAUGUACAGUUUCGUCAAAGGAUACUCGCGUAGAAGGAGGUGGAU”: the “apparent Kd” value runs as follows: under setting [3], 26 nM; under setting [4], 50.7 nM.

Turning to “AGGUAACAUGAGGAUCACCCAUGUCAGGAUAUCAGUAAGAUGAGUAUAGAAUAGAGUAUGAGAAGGGACUAUAU”, the “apparent Kd” value by setting is: under setting [3], 36.5 nM; under setting [4], 28.6 nM.
